NPY-Y1 PAM-ag: potentiates or activates human NPY-Y1 receptor; activation, % at 3.6 µM; P25929; 0.37% of 220,000 active; NPY-Y1 expressing cells, potentiator/agonist activation; AID 1304; in the data active = activation above about 33%, passing the limit was not always enough;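 note: cells stimulated with NPY at EC10 then isoproterenol at EC100; 0% = low agonist plus stimulus and 100% = saturating agonist plus stimulus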
Target sequence (P25929 whole entry, looked up): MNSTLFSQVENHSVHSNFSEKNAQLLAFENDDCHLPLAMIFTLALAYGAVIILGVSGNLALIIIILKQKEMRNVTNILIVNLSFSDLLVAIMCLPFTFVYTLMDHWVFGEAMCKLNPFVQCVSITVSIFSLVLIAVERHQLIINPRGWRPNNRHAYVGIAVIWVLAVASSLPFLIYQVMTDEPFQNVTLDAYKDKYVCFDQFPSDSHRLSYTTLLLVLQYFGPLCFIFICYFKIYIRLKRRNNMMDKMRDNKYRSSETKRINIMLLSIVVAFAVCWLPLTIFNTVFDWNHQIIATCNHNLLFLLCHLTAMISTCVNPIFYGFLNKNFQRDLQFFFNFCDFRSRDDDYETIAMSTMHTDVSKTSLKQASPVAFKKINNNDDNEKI
NPY Y1 blocker: blocks the human neuropeptide Y Y1 receptor | HEK293-CNG Y1 cells, membrane potential fluorescence; NPY at EC95, then isoproterenol | AID 1040 | inhibition, % at 3.6 µM | 1% of 200,000 active;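 active = inhibition above the campaign mean inhibition of all tested compounds plus 3 SD, cut at about 20% in these data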;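 note: 0% = DMSO wells given NPY plus isoproterenol and 100% = isoproterenol alone without NPY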
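Assay system: HEK293 Y1/CNG channel cell line; Doses: single compound dose of 3.6 µM, 0.4% DMSO; Timing: dye 3 h, compound 60 min room temperature, stimulation 45 min; Technique: Membrane-potential fluorescent dye readout; Measure: % inhibition of NPY effect.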
Cl transport mod: KCC2 (human) Cl- transport modulation. KCC2 cells, thallium flux FluoZin-2 fluorescence. B-score of Tl+ flux slope (higher = more flux/activation; lower = inhibition) at 10 µM. AID 1456. Q9H2X9. 2.2% of 190,000 active;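 active = thallium flux slope and its plate-corrected score both differing from the plate sample mean at a set confidence after two filtering rounds, in either direction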;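 note: slope of fluorescence scaled to starting intensity during 10 to 20 s after thallium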
NPY2 pot ag: potentiates or activates human NPY-Y2 receptor. P49146. cells expressing NPY-Y2, potentiator/agonist read-out. activation, % at 3.6 µM. 0.45% of 220,000 active; in the data active = activation above about 27%;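 note: cells stimulated with NPY near EC25 plus isoproterenol at EC100; 0% = vehicle plus submaximal agonist and 100% = vehicle plus saturating agonist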
Target sequence (P49146 whole entry, looked up): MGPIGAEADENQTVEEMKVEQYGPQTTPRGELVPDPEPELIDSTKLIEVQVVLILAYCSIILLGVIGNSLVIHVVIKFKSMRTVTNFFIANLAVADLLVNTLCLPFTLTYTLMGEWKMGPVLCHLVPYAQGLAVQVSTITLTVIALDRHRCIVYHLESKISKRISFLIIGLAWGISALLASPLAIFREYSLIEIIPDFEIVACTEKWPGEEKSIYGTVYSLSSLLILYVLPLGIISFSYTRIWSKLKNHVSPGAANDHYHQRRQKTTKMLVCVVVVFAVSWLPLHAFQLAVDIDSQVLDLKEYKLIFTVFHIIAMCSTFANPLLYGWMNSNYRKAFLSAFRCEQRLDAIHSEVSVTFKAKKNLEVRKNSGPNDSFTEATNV
NPY Y2 blocker: antagonists of human neuropeptide Y receptor Y2 | P49146 | NPY-Y2 expressing cells, antagonist mode | inhibition, % at 2.7 µM | 0.99% of 140,000 active; in the data active = inhibition above about 17%;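 note: 0% = vehicle with agonist challenge and 100% = reference antagonist with challenge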
Furin inh: human furin inhibition. purified furin, fluorogenic substrate cleavage. inhibition, % at 20 µM or 30 µM. 0.061% of 220,000 active; in the data active = inhibition above about 25%
KCC2 sec1: KCC2 (human) modulation, secondary assay; shares compounds with Cl transport mod; HEK293-KCC2, thallium flux, FluoZin2 fluorescence; hits give high values; normalised thallium flux (F/F0 slope) at 10 µM; 15% of 3,700 active; AID 1713;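 active = thallium flux slope above the same plate's solvent-only control mean plus 3 SD; inconclusive = the two replicate wells disagree; inactive = no significant difference from solvent-only control wells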
KCC2 bumet counter: bumetanide-insensitive thallium flux in KCC2 cells with ouabain, counter-screen; shares compounds with Cl transport mod; 49% of 3,700 active; normalized thallium flux at 10 µM; HEK293-KCC2 + bumetanide/ouabain, thallium flux FluoZin2; hits give high values; AID 1714;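 active = thallium entry rate above the same plate's blocked-transporter control wells by more than 3 SD; inconclusive = the two repeat wells disagree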;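 note: raw slope of fluorescence over initial fluorescence between 10 and 20 s after thallium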
KCC2 sec2: KCC2 (human) modulation, second secondary assay. shares compounds with Cl transport mod. HEK293-KCC2, thallium flux FluoZin2 fluorescence; actives lie on both sides; F/F0 rise rate, 10–20 s post-thallium. normalized thallium flux at 10 µM. 23% of 3,700 active. AID 1715;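 active = thallium flux slope more than 3 SD above or below the plate's solvent-only control mean, mostly below; inconclusive = the two repeat wells disagreed; inactive = no significant shift from solvent-only controls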;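 note: raw slope with 0.1% DMSO as baseline and bumetanide as block control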
HEK293 Tl flux: parental HEK flux effect, counter-screen; shares compounds with Cl transport mod; thallium flux rate (normalised fluorescence) at 10 µM; 46% of 3,700 active; HEK293 parental cells, thallium flux FluoZin2, ouabain; baseline-ratio fluorescence slope, 10–20 s after thallium;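 active = thallium flux rate significantly above the same plate's solvent-only control wells, beyond their mean plus 3 SD; inconclusive = the two replicate wells gave conflicting results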
KCC2 retest ouab: confirmation of human KCC2 modulators with ouabain | shares compounds with Cl transport mod | HEK293-KCC2, thallium flux FluoZin2 fluorescence; bidirectional: low = inhibitor, high = activator | raw Tl+ flux slope (below DMSO = inhibition, above = activation) at 10 µM | 48% of 3,700 active | AID 1717;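 active = thallium flux slope beyond 3 SD from same-plate DMSO control mean in most replicates, usually higher, sometimes lower; inconclusive = repeat tests gave conflicting results; inactive = no significant difference from controls in most replicates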;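 note: slope of initial-normalized fluorescence between seconds 10 and 20 after thallium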
HEK counter2: counter-screen for KCC2 modulators: effect in parental HEK293 cells; thallium flux slope at 10 µM; shares compounds with Cl transport mod; 33% of 3,700 active; thallium flux FluoZin-2 fluorescence slope;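 active = thallium flux slope above the same plate's solvent-control mean plus 3 SD in both duplicate wells; inconclusive = duplicate wells that disagreed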;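 note: run without ouabain in cells lacking the KCC2 cotransporter; slope of fluorescence scaled to its starting value between 10 and 20 s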
* hit, by the source's call; ? = inconclusive; . = not tested or not shown. Compounds with a hit are over-represented: about 3.7% of the library has one in this group of screens.

SMILES	NPY-Y1 PAM-ag	NPY Y1 blocker	Cl transport mod	NPY2 pot ag	NPY Y2 blocker	Furin inh	KCC2 sec1	KCC2 bumet counter	KCC2 sec2	HEK293 Tl flux	KCC2 retest ouab	HEK counter2
O=c1cc(CSc2nnnn2-c2ccccc2)nc2scc(-c3ccccc3)n12	8.7	-2.3	-4.71*	14.4	2.3	-16.8	0.00883	0.00724	0.0235*	0.00652	0.0127*	0.00936
Nc1n[nH]c(N)c1N=Nc1ccc(F)cc1	-5.1	0.3	0.593	-4.8	.	5.8	.	.	.	.	.	.
CN(Cc1nccn1C)C(=O)c1cc(COc2ccc3ncccc3c2)on1	19.7	-1.2	-1.34	5.5	.	-29.7	.	.	.	.	.	.
CCCCC(C(=O)OCC)C(N)Cc1ccc(F)cc1 (stereo unspecified)	16.9	18.0	0.098	13.9	.	-15.4	.	.	.	.	.	.
CCC(=O)Nc1ccc(C(=O)Cn2ncc(Cl)c(Cl)c2=O)cc1	13.6	.	-1.73	8.5	.	-4.9	.	.	.	.	.	.
CCc1ccc(OS(=O)(=O)c2cn(C)c(=O)n(C)c2=O)cc1	15.9	3.1	-0.968	-4.9	.	-9.3	.	.	.	.	.	.
O=C(Cc1ccc(-c2ccccc2)cc1)NC1CCCC1	-11.9	-0.9	-1.72	-2.5	.	-26.1	.	.	.	.	.	.
Cc1scc(C(=O)N/N=C/c2ccc(Cl)s2)c1C	13.3	2.3	38.6*	3.5	3.5	-11.7	?	0.0529*	0.0433*	0.0776*	0.0856*	0.0238*
O=C(CN(Cc1ccccc1)S(=O)(=O)c1ccc2c(c1)OCCO2)Nc1ccc2c(c1)OCCO2	-0.9	3.3	.	18.3	3.5	-25.0	0.0066	0.00408	0.025*	0.00622*	?	0.00932
CC(=O)c1sc(-c2ccccc2)cc1NS(=O)(=O)c1ccccc1	-14.2	.	1.57	1.9	.	1.5	.	.	.	.	.	.
CCCCCCn1nc(C(=O)Nc2nc3c(s2)CCCC3)c2ccccc2c1=O	-6.2	6.6	0.4	-5.5	0.5	-4.8	.	.	.	.	.	.
CCOC(=O)N1CCN(Cc2nc(N)nc(Nc3ccc(Oc4ccccc4)cc3)n2)CC1	16.7	-3.0	-4.12*	4.3	-0.7	-11.4	0.0065	0.00382	0.0284	0.00726	0.0171	0.00957
CN(c1ccccc1)S(=O)(=O)c1ccc(C(=O)Nc2nnc(-c3ccc(F)cc3)o2)cc1	-0.6	-0.2	17.6*	16.6	-0.6	-22.9	0.0133*	0.0556*	0.034	?	0.0383*	0.0124
CCN(CC)c1ccc2cc(-c3nc4ccccc4n3C)c(=O)oc2c1	0.2	12.1	.	2.1	15.3	-16.6	0.00443*	0.00034*	0.022*	0.00367*	0.00811*	?
Cc1cccc(C(=O)Nc2cccc(C(=O)N3CCOCC3)c2)c1	-0.4	-1.6	4.25*	-4.1	0.0	-14.8	0.0168	0.00465	0.0322	0.00783	0.0177	0.0102
CC1=NN(C(N)=S)C(=O)C1N=Nc1cccc2ccccc12 (stereo unspecified)	11.9	-4.6	5.42*	-8.0	.	-27.3	0.00658	0.0464*	0.0269	0.0114*	?	?
CN(C)c1ccnc(NCc2ccccc2)c1C#N	-23.6	1.1	0.325	4.7	3.4	-18.6	.	.	.	.	.	.
COC(=O)CCCC1=CC2=C(c3ccccc3)C(=O)C(C)(OC(=O)C3CCCC3)C(=O)C2=CN1CCc1c[nH]c2ccccc12 (stereo unspecified)	.	.	0.216	.	.	-22.1	.	.	.	.	.	.
CCOCCCn1c(=S)[nH]c2cc3c(cc2c1=O)OCO3	11.5	-2.0	5.65*	-3.3	14.1	-8.9	?	0.0427*	0.0352	0.0189*	0.0397*	?
NS(=O)(=O)c1cccc(NC(=S)NC(=O)C23CC4CC(CC(C4)C2)C3)c1	30.4	-2.2	-0.533	14.2	0.7	-11.8	.	.	.	.	.	.
O=C(NC(=S)N1CCN(C(c2ccccc2)c2ccccc2)CC1)c1ccc(S(=O)(=O)N2CCOCC2)cc1	-24.9	3.6	8.67*	-2.2	5.6	-18.6	0.00596	0.0236*	0.0323	0.0129*	?	?
COc1cc(OC)cc(C(C(=O)NCc2ccccc2)N(Cc2ccco2)C(=O)c2ccno2)c1 (stereo unspecified)	0.8	-1.1	-2.85*	-3.7	1.1	-21.5	0.00665	0.00388	0.032	0.00692	0.0188	0.0111
COc1ccc2nc(-n3c(O)c(C4=c5ccccc5=NC4=O)[nH]c3=S)sc2c1	1.5	6.6	0.0102	2.4	5.6	0.6	.	.	.	.	.	.
CCCCCc1cc(=O)oc2c(C(CCN(CC)CC)c3ccc(N(C)C)cc3)c(OC)cc(OC)c12 (stereo unspecified)	.	.	0.114	.	.	-56.0	.	.	.	.	.	.
Cc1ccc(C(=O)C(C(=O)/C=C/c2ccccc2)=C2SCCCS2)cc1	-26.9	-1.8	1.13	-3.4	3.7	0.8	.	.	.	.	.	.
SMILES	NPY-Y1 PAM-ag	NPY Y1 blocker	Cl transport mod	NPY2 pot ag	NPY Y2 blocker	Furin inh	KCC2 sec1	KCC2 bumet counter	KCC2 sec2	HEK293 Tl flux	KCC2 retest ouab	HEK counter2
O=C(Nc1nnc(-c2ccco2)o1)c1ccc(Cl)cc1	1.1	-0.4	29*	-12.7	.	-22.4	0.0324*	0.069*	?	0.0314*	0.0604*	0.0166*
Cc1cc(Cl)ccc1OCCCC(=O)N1CCCCC1	9.2	5.5	-1.32	1.5	10.2	-7.8	.	.	.	.	.	.
CCc1[nH]nc2c1C(c1ccsc1)C(C#N)=C(N)O2 (stereo unspecified)	-47.4	3.5	-1.02	-0.4	3.6	-5.7	.	.	.	.	.	.
CCOCCCNC(=O)c1ccc(-n2c(=S)[nH]c3ccccc3c2=O)cc1	-20.2	4.2	10.5*	2.0	.	-15.1	?	0.0149*	0.0309	0.00928*	?	0.0103*
CCOC(=O)c1c(NC(=O)C2CCCCC2C(=O)O)sc2c1CCCCC2 (stereo unspecified)	-18.9	2.6	-1.21	22.4	.	-12.0	.	.	.	.	.	.
CC1CC(C)CN(C(=O)Cn2cc(C=O)c3ccccc32)C1 (stereo unspecified)	-4.6	-2.5	-0.087	1.0	.	0.3	.	.	.	.	.	.
O=c1[nH]cnc2scc(-c3ccccc3)c12	-10.2	-5.5	0.0491	-18.4	-0.5	-2.3	.	.	.	.	.	.
CCC(=O)c1cc(F)c(N2CCN(C(=O)Cc3ccccc3)CC2)cc1C	-1.4	-0.6	-2.88*	13.1	0.8	-8.6	0.00744	0.0053	0.0325	0.00737	0.0178*	?
C/C(=N\NC(=O)c1cc(-c2cccs2)nc2ccccc12)c1ccccn1	-13.7	2.9	16.8*	-0.8	.	-18.6	0.0149*	0.0436*	0.036	0.0604*	0.0446*	?
COc1cccc(-c2nnc(NC(C)=O)o2)c1	.	.	-0.0108	.	.	-32.1	.	.	.	.	.	.

Screening data deposited in PubChem BioAssay by several laboratories.
